Results taken from ChEMBL document CHEMBL3407499, “Synthesis, QSAR and anticandidal evaluation of 1,2,3-triazoles derived from naturally bioactive scaffolds” (Eur J Med Chem, 2015).
In brackets after ≈: the same amount, converted by molar mass.

Experiments:
Candida albicans [1] = assay: microbe, parasite or virus in culture; assay type: functional, organism-based; details: ATCC 90028, 24 h
Candida albicans [2] = assay: microbe, parasite or virus in culture; assay type: functional; details: ATCC 90028, 48 h
Nakaseomyces glabratus [3] = assay: microbe, parasite or virus in culture; assay type: functional, organism-based; details: ATCC 90030, 24 h
Nakaseomyces glabratus [4] = assay: microbe, parasite or virus in culture; assay type: functional; details: ATCC 90030, 48 h
Candida tropicalis [5] = assay: Anticandidal activity against Candida tropicalis ATCC 750 incubated at 37 degC for 24 hrs by broth dilution method; assay type: functional, organism-based; details: ATCC 750, 24 h
Candida tropicalis [6] = assay: Fungicidal activity against Candida tropicalis ATCC 750 incubated at 37 degC for 48 hrs by broth dilution method; assay type: functional; details: ATCC 750, 48 h
Vero [7] = assay: Cytotoxicity against African green monkey Vero cells assessed as reduction in cell viability up to 10 ug/ml after 48 hrs by neutral red assay; assay type: cell-based; details: chlorocebus sabaeus
Candida albicans [8] = assay: Anticandidal activity against Candida albicans ATCC 90028 incubated at 37 degC for 24 hrs in presence of fluconazole by broth micro dilution method; assay type: functional; details: ATCC 90028, 24 h
Nakaseomyces glabratus [9] = assay: Anticandidal activity against Candida glabrata ATCC 90030 incubated at 37 degC for 24 hrs in presence of fluconazole by broth micro dilution method; assay type: functional; details: ATCC 90030, 24 h
Candida tropicalis [10] = assay: Anticandidal activity against Candida tropicalis ATCC 750 incubated at 37 degC for 24 hrs in presence of fluconazole by broth micro dilution method; assay type: functional; details: ATCC 750, 24 h
Candida albicans [11] = assay: Anticandidal activity against Candida albicans ATCC 90028 assessed as fractional inhibitory concentration incubated at 37 degC for 24 hrs in presence of fluconazole by broth micro dilution method; assay type: functional
Nakaseomyces glabratus [12] = assay: Anticandidal activity against Candida glabrata ATCC 90030 assessed as fractional inhibitory concentration incubated at 37 degC for 24 hrs in presence of fluconazole by broth micro dilution method; assay type: functional
Candida tropicalis [13] = assay: Anticandidal activity against Candida tropicalis ATCC 750 assessed as fractional inhibitory concentration incubated at 37 degC for 24 hrs in presence of fluconazole by broth micro dilution method; assay type: functional
[14] = Toxicity in human RBC assessed as induction of hemolysis at 500 ug/ml incubated for 1 hr by spectrophotometry; assay type: cell-based, Erythrocyte; details: red blood cells (RBC), read-out: Activity
In short: (§1)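 Human erythrocyte suspension in PBS, 100 µL added in triplicate to 100 µL compound dilution series in the same buffer, 1 h at 37 °C. Tubes centrifuged 10 min at 2000 rpm and 20 °C, and supernatant A450 measured. Percent hemolysis taken relative to buffer (0%) and 1% Triton X-100 (100%).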

[15] = Toxicity in human RBC assessed as induction of hemolysis at anticandidal IC50 level incubated for 1 hr by spectrophotometry; assay type: cell-based, Erythrocyte; details: red blood cells (RBC), read-out: Activity
In short: as §1

Vero [16] = assay: Cytotoxicity against African green monkey Vero cells assessed as reduction in cell viability after 48 hrs by neutral red assay; assay type: cell-based; details: chlorocebus sabaeus
In short: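 Vero (monkey kidney fibroblast) cells seeded at 25,000 cells/well, grown 24 h, then exposed to a range of compound concentrations for 48 h. Viable cells quantified by Neutral Red uptake. IC50 read from dose-response curves. Doxorubicin served as positive cytotoxic control.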

Nakaseomyces glabratus [17] = assay: Anticandidal activity against Candida glabrata ATCC 90030 incubated at 37 degC for 24 hrs in presence of 8-((1-Benzyl-1H-1,2,3-triazol-4-yl)methoxy)quinoline by broth micro dilution method; assay type: functional; details: ATCC 90030, 24 h
Candida tropicalis [18] = assay: Anticandidal activity against Candida tropicalis ATCC 750 incubated at 37 degC for 24 hrs in presence of 8-((1-Benzyl-1H-1,2,3-triazol-4-yl)methoxy)quinoline by broth micro dilution method; assay type: functional; details: ATCC 750, 24 h

Row | Compound | IC50 (Candida albicans [1]) | MFC (Candida albicans [2]) | IC50 (Nakaseomyces glabratus [3]) | MFC (Nakaseomyces glabratus [4]) | IC50 (Candida tropicalis [5]) | MFC (Candida tropicalis [6]) | Activity (Vero [7]) | other results
1 | CC(C)c1ccc(O)cc1 | 182 µg/mL (≈ 1330 µM) | 500 µg/mL (≈ 3670 µM) | 153 µg/mL (≈ 1130 µM) | > 1000 µg/mL | 69.5 µg/mL (≈ 510 µM) | > 1000 µg/mL | – | –
2 | CC(C)c1ccc(CO)cc1 | 81.5 µg/mL (≈ 542 µM) | 1000 µg/mL (≈ 6660 µM) | 7.09 µg/mL (≈ 47.2 µM) | 500 µg/mL (≈ 3330 µM) | 44.8 µg/mL (≈ 298 µM) | 1000 µg/mL (≈ 6660 µM) | – | –
3 | CC(C)c1ccc(OCc2cn(Cc3ccccc3)nn2)cc1 | 550 µg/mL (≈ 1790 µM) | 1000 µg/mL (≈ 3250 µM) | 1060 µg/mL (≈ 3460 µM) | 1000 µg/mL (≈ 3250 µM) | 493 µg/mL (≈ 1600 µM) | 1000 µg/mL (≈ 3250 µM) | Non-toxic | –
4 | CC(C)c1ccc(COCc2cn(Cc3ccccc3)nn2)cc1 | 324 µg/mL (≈ 1010 µM) | > 1000 µg/mL | 316 µg/mL (≈ 984 µM) | > 1000 µg/mL | 169 µg/mL (≈ 527 µM) | > 1000 µg/mL | Non-toxic | –
5 | COc1cc(/C=C/C(=O)O)ccc1OCc1cn(Cc2ccccc2)nn1 | 891 µg/mL (≈ 2440 µM) | > 1000 µg/mL | 416 µg/mL (≈ 1140 µM) | > 1000 µg/mL | 105 µg/mL (≈ 288 µM) | > 1000 µg/mL | Non-toxic | –
6 | COc1ccccc1OCc1cn(Cc2ccccc2)nn1 | 515 µg/mL (≈ 1740 µM) | – | 370 µg/mL (≈ 1250 µM) | > 1000 µg/mL | 165 µg/mL (≈ 559 µM) | – | Non-toxic | –
7 | c1ccc(Cn2cc(COc3cccc4cccnc34)nn2)cc1 | 0.044 µg/mL (≈ 0.139 µM) | 62.5 µg/mL (≈ 198 µM) | 12 µg/mL (≈ 38 µM) | 125 µg/mL (≈ 395 µM) | 3.6 µg/mL (≈ 11.4 µM) | 62.5 µg/mL (≈ 198 µM) | Non-toxic | MIC (Candida albicans [1]): 15.6 µg/mL (≈ 49.4 µM); MIC (Nakaseomyces glabratus [3]): 31.2 µg/mL (≈ 98.8 µM); MIC (Candida tropicalis [5]): 15.6 µg/mL (≈ 49.4 µM); MIC (Candida albicans [8]): 7.81 µg/mL; MIC (Nakaseomyces glabratus [9]): 7.81 µg/mL; MIC (Candida tropicalis [10]): 7.81 µg/mL; fractional inhibitory concentration index (FICI) (Candida albicans [11]): 0.74; fractional inhibitory concentration index (FICI) (Nakaseomyces glabratus [12]): 0.48; fractional inhibitory concentration index (FICI) (Candida tropicalis [13]): 0.74; hemolysis at 1 h, 500 ug/ml [14]: 4.76%; hemolysis at 1 h [15]: < 5%
8 | C/C=C/c1ccc(OCc2cn(Cc3ccccc3)nn2)c(OC)c1 | 481 µg/mL (≈ 1430 µM) | – | 293 µg/mL (≈ 873 µM) | > 1000 µg/mL | 154 µg/mL (≈ 459 µM) | > 1000 µg/mL | Non-toxic | –
9 | C=CCc1ccc(OCc2cn(Cc3ccccc3)nn2)c(OC)c1 | 1090 µg/mL (≈ 3260 µM) | > 1000 µg/mL | 847 µg/mL (≈ 2530 µM) | > 1000 µg/mL | 734 µg/mL (≈ 2190 µM) | – | Non-toxic | –
10 | COc1cc(C=O)ccc1OCc1cn(Cc2ccccc2)nn1 | 44.7 µg/mL (≈ 138 µM) | > 500 µg/mL | 216 µg/mL (≈ 667 µM) | 500 µg/mL (≈ 1550 µM) | 92.7 µg/mL (≈ 287 µM) | 500 µg/mL (≈ 1550 µM) | Non-toxic | hemolysis at 1 h, 500 ug/ml [14]: 33.5%; hemolysis at 1 h [15]: < 5%
11 | COc1cccc2c1C(=O)c1c(O)c3c(c(O)c1C2=O)C[C@@](O)(C(=O)CO)C[C@@H]3O[C@H]1C[C@H](N)[C@H](O)[C@H](C)O1 [DOXORUBICIN] | – | – | – | – | – | – | – | IC50 (Vero [16]): > 5 µg/mL
12 | C=CCc1ccc(O)c(OC)c1 [EUGENOL] | 237 µg/mL (≈ 1440 µM) | > 1000 µg/mL | 216 µg/mL (≈ 1310 µM) | > 1000 µg/mL | 92.7 µg/mL (≈ 564 µM) | > 1000 µg/mL | – | –
13 | COc1cc(/C=C/C(=O)O)ccc1O [FERULATE] | 210 µg/mL (≈ 1080 µM) | > 1000 µg/mL | 617 µg/mL (≈ 3180 µM) | > 1000 µg/mL | 67.6 µg/mL (≈ 348 µM) | > 1000 µg/mL | – | –
14 | OC(Cn1cncn1)(Cn1cncn1)c1ccc(F)cc1F [FLUCONAZOLE] | 15.6 µg/mL (≈ 51 µM) | – | 7.81 µg/mL (≈ 25.5 µM) | – | 8.55 µg/mL (≈ 27.9 µM) | – | – | MIC (Nakaseomyces glabratus [3]): 15.6 µg/mL (≈ 51 µM); MIC (Candida tropicalis [5]): 15.6 µg/mL (≈ 51 µM); MIC (Nakaseomyces glabratus [17]): 3.9 µg/mL; MIC (Candida tropicalis [18]): 3.9 µg/mL; hemolysis at 1 h, 500 ug/ml [14]: 68.6%
15 | COc1ccccc1O [GUAIACOL] | 179 µg/mL (≈ 1440 µM) | > 1000 µg/mL | 336 µg/mL (≈ 2700 µM) | > 1000 µg/mL | 201 µg/mL (≈ 1620 µM) | > 1000 µg/mL | – | –
16 | C/C=C\c1ccc(O)c(OC)c1 [ISOEUGENOL] | 83 µg/mL (≈ 505 µM) | 1000 µg/mL (≈ 6090 µM) | 71.6 µg/mL (≈ 436 µM) | 500 µg/mL (≈ 3040 µM) | 128 µg/mL (≈ 778 µM) | 1000 µg/mL (≈ 6090 µM) | – | –
17 | Oc1cccc2cccnc12 [OXYQUINOLINE] | 18.5 µg/mL (≈ 127 µM) | 500 µg/mL (≈ 3440 µM) | 13.8 µg/mL (≈ 95.1 µM) | 500 µg/mL (≈ 3440 µM) | 22.9 µg/mL (≈ 158 µM) | 500 µg/mL (≈ 3440 µM) | – | MIC (Candida tropicalis [5]): 15.6 µg/mL (≈ 108 µM); hemolysis at 1 h, 500 ug/ml [14]: 15%; hemolysis at 1 h [15]: < 5%
18 | COc1cc(C=O)ccc1O [VANILLIN] | 321 µg/mL (≈ 2110 µM) | > 1000 µg/mL | 483 µg/mL (≈ 3170 µM) | > 1000 µg/mL | 123 µg/mL (≈ 811 µM) | > 1000 µg/mL | – | hemolysis at 1 h, 500 ug/ml [14]: 5.45%; hemolysis at 1 h [15]: < 5%
